From article PMC4496304 (Environmental science & technology, 2015)
“Also recorded” adds a separate entry of the source. Where a name gives a salt, the structure may show the parent alone. Read-outs that look alike come from different tables or passages of the source. Marks after values point to notes of the source that are not given here.

How the values were obtained:
[1] = tested on: human transthyretin; conditions: cited from earlier work
[2] = Stability of 4-PCB 11 sulfate in rat urine; type: in vitro ADME; conditions: 24 hours at 25 °C (experiments not shown)
[3] = type: in vivo, male Sprague-Dawley rats
Summary of the method: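 Single tail-vein injection in male rats (247 ± 8 g, 7-day acclimatization): 2 mM dosing solution in 5% (v/v) DMSO/sterile saline, 575 μg/kg; vehicle-injected controls. Killed by CO2 and cervical dislocation ~3 min, 1 h or 24 h post-dose (n = 6). Feces and intestinal contents came from rats held 24 h in metabolism cages. Tissues homogenized in 4 volumes water (liver: 20% acetonitrile). Analysis by negative-ion LC-ESI-MS/MS with internal standard.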

[4] = PCB 11 and its metabolites, rat, cited from earlier work
[5] = 3min, iv 575 μg/kg, assuming total dose 142 μg
[6] = 24 hours, iv 575 μg/kg, assuming total dose 142 μg
[7] = 1 hour, iv 575 μg/kg, assuming total dose 142 μg

O=S(=O)(O)Oc1ccc(-c2cccc(Cl)c2)cc1Cl [4-PCB 11 sulfate, 3,3′-dichloro-4′-sulfooxy-biphenyl]
Affinity for transthyretin (T4 binding sites) [1]: affinity comparable to the physiological ligand, thyroxine; also recorded: among the most potent ligands
Stability in rat urine [2]: stable
Fraction of 4-PCB 11 sulfate not recoverable ([3]; 1 hour, all samples examined): about two thirds
4-PCB 11 sulfate concentrations in tissues and fluids examined ([3]; after 24 hours of exposure): below the LOD
Observable 4-PCB 11 sulfate levels as fraction of the initial dose ([3]; after one hour): about one third
4-PCB 11 sulfate in bile ([3]; bile collected during 1 hour after injection, bile duct-cannulated rats, iv): 34 ± 3.9 µg
Fluid or Tissue (ml or g): brain, exposed animals ([3]; brain weight, exposed rats): 1.69 ± 0.07 ml or g
% of total dose in brain [3, 5]: 0.6 ± 0.2%
4-PCB 11 sulfate in brain ([3]; 3min, iv 575 μg/kg, rat): 0.8 ± 0.3 µg
4-PCB 11 sulfate in brain ([3]; 1 hour, iv 575 μg/kg, rat, detectable only in three samples): 0.9 ± 0.9 ^c μg
% of total dose in brain [3, 6]: 0%
4-PCB 11 sulfate in brain ([3]; 24 hours, iv 575 μg/kg, rat): < LOD
% of total dose in feces ([3]; feces, 24 hours, iv 575 μg/kg, assuming total dose 142 μg): 0%
4-PCB 11 sulfate in feces ([3]; feces, 24 hours, iv 575 μg/kg, rat): did not contain detectable levels; also recorded: undetectable; also recorded: < LOD
% of total dose in intestinal contents ([3]; intestinal contents, 24 hours, iv 575 μg/kg, assuming total dose 142 μg): 0%
4-PCB 11 sulfate in intestinal contents ([3]; intestinal contents, 24 hours, iv 575 μg/kg, rat): did not contain detectable levels; also recorded: undetectable; also recorded: < LOD
Fluid or Tissue (ml or g): kidneys, exposed animals ([3]; kidneys weight, exposed rats): 1.86 ± 0.16 ml or g
% of total dose in kidneys [3, 5]: 8.7 ± 2.4%
4-PCB 11 sulfate in kidneys ([3]; 3min, iv 575 μg/kg, rat): 12 ± 3.4 µg
% of total dose in kidneys [3, 7]: 1.1 ± 0.5%
4-PCB 11 sulfate in kidneys ([3]; 1 hour, iv 575 μg/kg, rat): 1.6 ± 0.7 µg
% of total dose in kidneys [3, 6]: 0%
Fluid or Tissue (ml or g): liver, exposed animals ([3]; liver weight, exposed rats): 10.6 ± 0.94 ml or g
% of total dose in liver [3, 5]: 47 ± 15%
4-PCB 11 sulfate in liver ([3]; 3min, iv 575 μg/kg, rat): 67 ± 21 µg
% of total dose in liver [3, 7]: 2 ± 1%
4-PCB 11 sulfate in liver ([3]; 1 hour, iv 575 μg/kg, rat): 2.9 ± 1.4 µg
% of total dose in liver [3, 6]: 0%
4-PCB 11 sulfate in liver ([3]; 24 hours, iv 575 μg/kg, rat): < LOD
Fluid or Tissue (ml or g): lungs, exposed animals ([3]; lungs weight, exposed rats): 1.3 ± 0.18 ml or g
% of total dose in lungs [3, 5]: 3.9 ± 1%
4-PCB 11 sulfate in lungs ([3]; 3min, iv 575 μg/kg, rat): 5.6 ± 1.4 µg
% of total dose in lungs [3, 7]: 0.4 ± 0.4%
4-PCB 11 sulfate in lungs ([3]; 1 hour, iv 575 μg/kg, rat): 0.6 ± 0.6 µg
% of total dose in lungs [3, 6]: 0%
4-PCB 11 sulfate in lungs ([3]; 24 hours, iv 575 μg/kg, rat): < LOD
Blood brain barrier crossing (detection in brain tissue) ([3]; rat, iv): ability to cross the blood brain barrier
Organ weights, exposed versus control animals ([3]; rat, iv 575 μg/kg): no significant differences
% of total dose in serum ([3]; 3min, iv 575 μg/kg, assuming total dose 142 μg per animal): 35 ± 8.5%
4-PCB 11 sulfate in serum ([3]; 3min post-injection, iv 575 μg/kg, rat): 50 ± 12 µg
% of total dose in serum [3, 7]: 2.1 ± 1.2%
4-PCB 11 sulfate in serum ([3]; 1 hour, iv 575 μg/kg, rat): 3.0 ± 1.6 µg
% of total dose in serum [3, 6]: 0%
4-PCB 11 sulfate in serum ([3]; 24 hours, iv 575 μg/kg, rat): < LOD
% of total dose in urine ([3]; urine, 24 hours collection, iv 575 μg/kg, assuming total dose 142 μg): 3.7 ± 1.8%
4-PCB 11 sulfate in urine ([3]; urine, 24 hours collection, iv 575 μg/kg, rat): 5.3 ± 2.5 µg

Clc1cccc(-c2cccc(Cl)c2)c1 [PCB 11, 3,3′-dichlorobiphenyl]
t1/2 clearance from liver ([4]; liver): 2.1 h
t1/2 clearance from lungs ([4]; lungs): 1.9 h
t1/2 clearance from serum ([4]; serum): 1.8 h
